Test results reported in ChEMBL document CHEMBL1671698, “Is the recommended once-daily dose of lamivudine optimal in West African HIV-infected children?” (Antimicrob Agents Chemother, 2010).

Columns and labels:
[1] = Cmax in HIV-1 infected children aged 2.5 to 14 years at 8 mg/kg, po every 24 hrs coadministered with 240 mg/m2 of didanosine and efavirenz by HPLC; assay type: ADME, organism-based; set-up: dose 8 mg/kg, route oral; settings: human, in vivo
Method in brief: (§1)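 Treatment-naive children took once-daily oral lamivudine at 8 mg/kg (tablets or solution) at 6 p.m. without food, with didanosine 240 mg/m2 and weight-banded efavirenz. Blood was drawn after 15 days (38 children) or 2–5 months (11 children), either predose plus 1 and 3 h, or predose through 24 h. Plasma was kept at −70°C and assayed by HPLC-UV (LLOQ 0.025 mg/liter). Data were fitted with a two-compartment population model in NONMEM using FOCE.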

[2] = AUC (0 to tau) in HIV-1 infected children aged 2.5 to 14 years at 8 mg/kg, po every 24 hrs coadministered with 240 mg/m2 of didanosine and efavirenz by HPLC; assay type: ADME, organism-based; set-up: dose 8 mg/kg, route oral; settings: human, plasma; method in brief: as §1
[3] = Cmax in HIV-1 infected children aged 6.9 years at 4 mg/kg, po every 12 hrs coadministered with nevirapine and stavudine by HPLC; assay type: ADME, organism-based; set-up: dose 4 mg/kg, route oral; settings: human, in vivo
[4] = AUC (0 to tau) in HIV-1 infected children aged 6.9 years at 4 mg/kg, po every 12 hrs coadministered with nevirapine and stavudine by HPLC; assay type: ADME, organism-based; set-up: dose 4 mg/kg, route oral; settings: human, plasma
[5] = Cmax in HIV-1 infected children aged 2.5 to 4.8 years at 4 mg/kg, po every 12 hrs by HPLC; assay type: ADME, organism-based; set-up: dose 4 mg/kg, route oral; settings: human, in vivo
[6] = AUC (0 to tau) in HIV-1 infected children aged 2.5 to 4.8 years at 4 mg/kg, po every 12 hrs by HPLC; assay type: ADME, organism-based; set-up: dose 4 mg/kg, route oral; settings: human, plasma
[7] = Cmax in HIV-1 infected children aged 8.5 to 12.3 years at 4 mg/kg, po every 12 hrs by HPLC; assay type: ADME, organism-based; set-up: dose 4 mg/kg, route oral; settings: human, in vivo
[8] = AUC (0 to tau) in HIV-1 infected children aged 8.5 to 12.3 years at 4 mg/kg, po every 12 hrs by HPLC; assay type: ADME, organism-based; set-up: dose 4 mg/kg, route oral; settings: human, plasma
[9] = Cmax in HIV-1 infected children aged 2.1 to 12.8 years at 4 mg/kg, po every 12 hrs coadministered with 8 mg/kg abacavir by HPLC; assay type: ADME, organism-based; set-up: dose 4 mg/kg, route oral; settings: human, in vivo
[10] = AUC (0 to tau) in HIV-1 infected children aged 2.1 to 12.8 years at 4 mg/kg, po every 12 hrs coadministered with 8 mg/kg abacavir by HPLC; assay type: ADME, organism-based; settings: human, plasma
[11] = AUC in HIV-1 infected children with body weight <17 kg at 8 mg/kg, po every 24 hrs coadministered with 240 mg/m2 of didanosine and efavirenz by HPLC; assay type: ADME, organism-based; set-up: dose 8 mg/kg, route oral; settings: human, plasma
[12] = AUC in HIV-1 infected children with body weight >17 kg at 8 mg/kg, po every 24 hrs coadministered with 240 mg/m2 of didanosine and efavirenz by HPLC; assay type: ADME, organism-based; set-up: dose 8 mg/kg, route oral; settings: human, plasma
Homo sapiens = assay: AUC in HIV-1 infected children with body weight <17 kg at 10 mg/kg, po every 24 hrs coadministered with 240 mg/m2 of didanosine and efavirenz by HPLC; assay type: ADME, organism-based, Plasma; set-up: dose 10 mg/kg, route oral; settings: in vivo
[13] = Cmax in HIV-1 infected children aged 2.1 to 12.8 years at 8 mg/kg, po every 24 hrs coadministered with 8 mg/kg abacavir by HPLC; settings: human, in vivo
[14] = AUC (0 to tau) in HIV-1 infected children aged 2.1 to 12.8 years at 8 mg/kg, po every 24 hrs coadministered with 8 mg/kg abacavir by HPLC; settings: human, plasma

Cmax [1]: 1700 ng/mL | AUC tau at 24 h [2]: 7800 ng·h/mL | Cmax [3]: 1330 ng/mL | AUC tau at 12 h [4]: 5420 ng·h/mL | Cmax [5]: 980 ng/mL | AUC tau at 12 h [6]: 3710 ng·h/mL | Cmax [7]: 1840 ng/mL | AUC tau at 12 h [8]: 6540 ng·h/mL | Cmax [9]: 1110 ng/mL | AUC tau at 12 h [10]: 4440 ng·h/mL | Cmax [13]: 2090 ng/mL | AUC tau at 24 h [14]: 9800 ng·h/mL
Compound: Nc1ccn([C@@H]2CS[C@H](CO)O2)c(=O)n1 [LAMIVUDINE]
AUC at 24 h [11]: 8100 ng·h/mL | AUC at 24 h [12]: 9100 ng·h/mL | AUC (Homo sapiens): 9800 ng·h/mL
